Measured values taken from paper PMC9293670 (Acta Pharmaceutica Sinica. B, 2022).

What was measured:
[1] = Metabolic stability in rat liver microsomes; assay type: in vitro ADME
PDE8A1 (480–820) = PDE8A1 (480–820) (Homo sapiens, UniProt O60658); experiment: PDE8A inhibition, 3H-cAMP radiometric enzyme assay; assay type: biochemical
Method in brief: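 Recombinant PDE8A1 (480–820) was expressed in E. coli BL21 (DE3), denatured in guanidine, refolded, and purified on Ni-NTA, hydroxyapatite, Q-Sepharose and gel filtration. ³H-cAMP (~20,000 cpm/assay) was reacted in Tris-HCl 20 mmol/L pH 7.5, MnCl₂ 10 mmol/L and DTT 1 mmol/L at 25 °C for 15 min. Reactions were stopped with ZnSO₄ then Ba(OH)₂, and supernatant ³H-cAMP was scintillation-counted. IC50 came from nonlinear regression over ≥8 concentrations, with each test run ≥3 times.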

PDE8A1 (480–820), sequence (O60658 480-820): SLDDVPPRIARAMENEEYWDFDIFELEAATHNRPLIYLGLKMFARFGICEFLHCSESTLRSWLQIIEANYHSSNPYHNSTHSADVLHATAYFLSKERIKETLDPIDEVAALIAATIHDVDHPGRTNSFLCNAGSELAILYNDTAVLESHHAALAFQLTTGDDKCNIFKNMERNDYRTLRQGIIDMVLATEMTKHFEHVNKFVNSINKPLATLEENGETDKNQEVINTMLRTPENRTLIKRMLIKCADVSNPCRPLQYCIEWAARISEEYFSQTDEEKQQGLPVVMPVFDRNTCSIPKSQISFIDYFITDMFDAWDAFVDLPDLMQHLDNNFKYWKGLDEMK

Structure (SMILES) | half-life [1] [min] | IC50 (PDE8A1 (480–820)) [nM]
Nc1nc(Cl)nc2c1ncn2Cc1cc(OCC(F)F)cc(-c2cccnc2)c1 [Compound 23] | 39 | 4.8 ± 0.3
CC(C)Oc1cc(Cn2cnc3c(N)nc(Cl)nc32)cc(OCC(F)F)c1 [Compound 17] | 16 | 5 ± 0.3
CC(C)c1cc(Cn2cnc3c(N)nc(Cl)nc32)cc(OCC(F)F)c1 [Compound 16] | 6 | 4.6 ± 0.6
Nc1nc(Cl)nc2c1ncn2Cc1cc(OCC(F)F)cc(OCC2CC2)c1 [Compound 19] |  | 40 ± 1
Nc1nc(Cl)nc2c1ncn2Cc1cc(F)cc(OCC(F)F)c1 [Compound 11] |  | 51 ± 3
COc1cc(Cn2cnc3c(N)nc(Cl)nc32)cc(OCC(F)F)c1 [Compound 13] |  | 591 ± 11
Nc1nc(Cl)nc2c1ncn2Cc1cc(OCC(F)F)cc(OC2CCC2)c1 [Compound 18] |  | 20 ± 2
Nc1nc(Cl)nc2c1ncn2Cc1cc(OCc2ccccc2)cc(OCC(F)F)c1 [Compound 21] |  | 597 ± 61
COCCOc1cc(Cn2cnc3c(N)nc(Cl)nc32)cc(OCC(F)F)c1 [Compound 20] |  | 52 ± 5
CCOc1cc(Cn2cnc3c(N)nc(Cl)nc32)cc(OCC(F)F)c1 [Compound 14] |  | 593 ± 69
Nc1nc(Cl)nc2c1ncn2Cc1cc(O)cc(OCC(F)F)c1 [Compound 12] |  | 193 ± 17
Nc1nc(Cl)nc2c1ncn2Cc1cc(OCC(F)F)cc(-c2ccncc2)c1 [Compound 22] | 8 | 3.1 ± 0.2
Nc1nc(Cl)nc2c1ncn2Cc1cc(OCC(F)F)cc(-c2ccco2)c1 [Compound 25] |  | 13 ± 2
